11 compounds from ChEMBL document CHEMBL3102820, “Developing bivalent ligands to target CUG triplet repeats, the causative agent of myotonic dystrophy type 1” (J Med Chem, 2013) can be followed below.

The subject of series [1] is Nucleic Acid. Briefly: Binding affinity to (CUG)12 RNA (unknown origin) assessed as change in melting temperature at 1 equiv treated in 5% DMSO by thermal denaturation assay. The series is classed as nucleic-acid assay.
The test system of series [2] is HeLa. Put plainly: Binding affinity to (CUG)960 RNA (unknown origin) expressed in human HeLa cells assessed as foci dispersion at 20 to 50 uM after 36 hrs by confocal microscopic analysis. In kind it is cell-based. The procedure, abridged:
(§1)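 HeLa cells, about 120,000 per well on coverslips, were transfected after 1 day with 500 ng DMPK-CTG960 plasmid (CTG0 plasmid for control cells). Ligand was given at 20, 35 or 50 μM for 36 h. Cells were then fixed and foci stained by FISH with Cy3-(CAG)10, with TO-PRO-3 nuclear stain. Confocal excitation was 405 nm (acridine ligand uptake), 555 nm (Cy3) and 639 nm (TO-PRO-3). Over 100 cells were scored for foci; two-tailed Student t test.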

The nature of series [3]: Binding affinity to 5'-TAMRA-labeled (CUG)6 RNA (unknown origin) by fluorescence titration assay. The procedure, abridged:
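Steady-state fluorescence titration. Ligand was titrated into 5'-TAMRA-(CUG)6 in 1X PBS, and the drop in TAMRA emission was followed. Normalized intensity was plotted against ligand concentration to give a binding isotherm, which was fitted for KD.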

Series [4] deals with HeLa. Put plainly: Drug uptake in human HeLa cells expressing (CUG)960 RNA at 35 uM after 36 hrs by confocal microscopic analysis. In kind it is ADME, cell-based. The procedure, abridged: as §1
Series [5] is described as follows: Drug uptake in nucleus of human HeLa cells expressing (CUG)960 RNA at 35 uM after 36 hrs by confocal microscopic analysis. The series is classed as ADME, cell-based. Summed up:
as §1

Series [6] is described as follows: Inhibition of biotin-labeled (CUG)12 RNA (unknown origin)-MBNL1 interaction by SPR analysis. The procedure, abridged: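 SPR in 1X PBS with Tween-20 and excess competitor tRNA. Biotinylated (CUG)12 was immobilized on a streptavidin chip and pre-incubated with ligand at varied concentrations to steady-state RU over 150 s. Then 0.65 μM MBNL1 was injected with ligand at the same concentration. Maximum RU at 150 s was converted to % (CUG)12 bound, normalized to the no-ligand value, and fitted for apparent IC50.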

Series [7] is described as follows: Cytotoxicity against human HeLa cells assessed as cytotoxicity up to 75 uM after 24 hrs by sulforhodamine B assay.
The test system of series [8] is Nucleic Acid. Briefly: Binding affinity to (CUG)12 RNA (unknown origin) assessed as change in melting temperature at 1 equiv treated in aqueous solution by thermal denaturation assay. To be noted: unidentified. In kind it is nucleic-acid assay.
Series [9] can be described thus: Inhibition of (CUG)12 RNA (unknown origin)-MBNL1 interaction after 10 to 15 mins.
Series [10] deals with HeLa. Put plainly: Binding affinity to (CUG)960 RNA (unknown origin) expressed in human HeLa cells coexpressing GFP-tagged MBNL1 assessed as MBNL1 foci dispersion throughout nucleus at 50 uM after 3 to 10 hrs by live cell microscopic analysis. The series is classed as cell-based. The procedure, abridged: (§2)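 HeLa cells co-transfected with DMPK-CTG960 and GFP-MBNL1 plasmids were grown on a gridded dish so each cell could be relocated by DIC. Ligand was added to 50 μM final. Time-lapse confocal images of GFP-MBNL1 foci and acridine fluorescence were taken before addition and at 3, 6 and 10 h. At 10 h, Z-stacks of 1 μm slices through the whole cell were taken. Untreated cells were imaged the same way.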

A short description of series [11]: Drug uptake in human HeLa cell membrane expressing (CUG)960 RNA coexpressing GFP-tagged MBNL1 at 50 uM after 3 to 10 hrs by live cell microscopic analysis. The series is classed as ADME, cell-based. The procedure, abridged:
as §2

A short description of series [12]: Drug uptake in human HeLa cell nuclear membrane expressing (CUG)960 RNA coexpressing GFP-tagged MBNL1 at 50 uM after 3 to 10 hrs by live cell microscopic analysis. The series is classed as ADME, cell membranes. The procedure, abridged:
as §2

The subject of series [13] is HeLa. Briefly: Binding affinity to (CUG)960 RNA (unknown origin) expressed in human HeLa cells coexpressing GFP-tagged MBNL1 assessed as MBNL1 foci dispersion throughout nucleus at Z-plane of cells at 50 uM after 10 hrs by live cell microscopic analysis. To be noted: unidentified. In kind it is cell-based. The procedure, abridged: as §2
The subject of series [14] is Nucleic Acid. Briefly: Binding affinity to (CUG)12 RNA (unknown origin) assessed as change in melting temperature by thermal denaturation assay. The series is classed as nucleic-acid assay.

The structures appear in SMILES notation. Activity calls are given as the source filed them. No cut-off for these calls is given here.

`CNC(=O)c1ccc2nc3ccccc3c(NCCCCNc3nc(N)nc(N)n3)c2c1`: in the series on Nucleic Acid [1], the ΔTm amounted to 1.8 °C. Moreover, the result in the series on HeLa [2] was inactive. The same compound came in with a dissociation constant Kd in series [3] of 66 µM. For the same compound, the Drug uptake result (in the series with HeLa [4]; in series [5]) was “Not Active” each time. Moreover, the IC50 in [6] worked out at 293 µM. Also, the cytotoxicity at 24 h in series [7] was below 20%.
On to `Nc1nc(N)nc(NCCCCNc2c3ccccc3nc3c(C(=O)NCCNCCNCCNCCNC(=O)c4cccc5c(NCCCCNc6nc(N)nc(N)n6)c6ccccc6nc45)cccc23)n1`, for which the affinity in series [3], expressed as Kd, was 3.8 µM. Moreover, in the series on Nucleic Acid [8], the ΔTm amounted to 9.6 °C. Moreover, it took 6 µM to reach half-maximal inhibition in series [6] (IC50).
As for `COc1ccc2nc3cc(Cl)ccc3c(NCCCCNc3nc(N)nc(N)n3)c2c1`, the IC50 in series [9] amounted to 46 µM.
`Nc1nc(N)nc(NCCCCNc2c3ccccc3nc3c(C(=O)NCCCNCCCNCCCNC(=O)c4cccc5c(NCCCCNc6nc(N)nc(N)n6)c6ccccc6nc45)cccc23)n1`: the result in the series on HeLa [2], in the series on HeLa [10] and in the series on HeLa [13] was Active. Besides, in series [3], the Kd stood at 0.32 µM. Moreover, the Drug uptake result (with HeLa [4]; in [11]; in series [12]; in [5]) was “Active” each time. For the same compound, in the series on Nucleic Acid [8], the ΔTm worked out at 9.3 °C. Also, in [6], the IC50 amounted to 1.1 µM. For the same compound, in [7], the cytotoxicity at 24 h is below 20%.
In the case of `Nc1nc(N)nc(NCCCCNc2c3ccccc3nc3c(C(=O)NCCNCCNCCNC(=O)c4cccc5c(NCCCCNc6nc(N)nc(N)n6)c6ccccc6nc45)cccc23)n1`, in the series with HeLa [2], the result was inactive. This compound displayed a dissociation constant (Kd) in series [3] of 4.8 µM. For the same compound, the Drug uptake entry (with HeLa [4]; in series [5]) was “Not Active” in each case. In the series with Nucleic Acid [8], the ΔTm was determined as 8.4 °C. The compound further had an IC50 in [6] of 5 µM.
For `CC(=O)NCCCNCCCNCCCNC(=O)c1cccc2c(NCCCCNc3nc(N)nc(N)n3)c3ccccc3nc12`, in series [6], half-maximal inhibition (IC50) required 15 µM. Moreover, the ΔTm in the series on Nucleic Acid [14] was 2.5 °C.
On to `Nc1nc(N)nc(NCCCCNc2c3ccccc3nc3c(C(=O)NCCOCCOCCOCCOCCOCCNC(=O)c4cccc5c(NCCCCNc6nc(N)nc(N)n6)c6ccccc6nc45)cccc23)n1`, for which the ΔTm with Nucleic Acid [1] turned out to be 1.8 °C. This compound also had an IC50 in series [6] of 37 µM.
For the compound `Nc1nc(N)nc(NCCCCNc2c3ccccc3nc3ccc(C(=O)NCCOCCOCCNC(=O)c4ccc5nc6ccccc6c(NCCCCNc6nc(N)nc(N)n6)c5c4)cc23)n1`, in the series on Nucleic Acid [1], the ΔTm is 2.7 °C. The compound also showed a Kd in [3] of 23 µM. This compound had an IC50 in series [6] of 18 µM.
Consider `Nc1nc(N)nc(NCCCCNc2c3ccccc3nc3ccc(C(=O)NCCOCCOCCOCCOCCOCCNC(=O)c4ccc5nc6ccccc6c(NCCCCNc6nc(N)nc(N)n6)c5c4)cc23)n1`, for which, in series [6], the IC50 is 43 µM. That is a double-digit micromolar value.
With `Nc1nc(N)nc(NCCCCNc2c3ccccc3nc3ccc(C(=O)NCCCNCCCCCCCCNCCCNC(=O)c4ccc5nc6ccccc6c(NCCCCNc6nc(N)nc(N)n6)c5c4)cc23)n1`, the outcome in the series with HeLa [2] was inactive. In addition, the Drug uptake entry (with HeLa [4]; in series [5]) was “Active” in each case.
As for `Nc1nc(N)nc(NCCCCNc2c3ccccc3nc3ccc(C(=O)NCCCOCCOCCOCCCNC(=O)c4ccc5nc6ccccc6c(NCCCCNc6nc(N)nc(N)n6)c5c4)cc23)n1`, the Kd in series [3] was found to be 75 µM. In addition, it took 28 µM to reach half-maximal inhibition in series [6] (IC50).
